Measured values: ChEMBL document CHEMBL1140109, “Discovery of inhibitors of Escherichia coli methionine aminopeptidase with the Fe(II)-form selectivity and antibacterial activity” (J Med Chem, 2008)
Values after ≈ are worked out from the molar mass of the structure shown. Active and inactive are the calls of the source. No cut-off for these calls is given here.

Tests used:
[1] = Inhibition of Escherichia coli BL21(DE3) methionine aminopeptidase in presence of Mn(II) metal ions
In short: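 E. coli MetAP apoenzyme, recombinant from BL21(DE3), at 500 nM and metallated with 20 μM MnCl2. Contained 50 mM MOPS pH 7.0 and 200 μM Met-AMC, at room temperature. IC50 was derived by non-linear fit of percent inhibition versus concentration.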

[2] = Inhibition of Escherichia coli BL21(DE3) methionine aminopeptidase in presence of Fe(II) metal ions
In short: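 Purified BL21(DE3)-expressed E. coli MetAP apoenzyme at 500 nM, activated with 50 μM FeCl2 plus 100 μM ascorbic acid. Buffer was 50 mM MOPS pH 7.0 with 200 μM Met-AMC, at room temperature. Hydrolysis was followed by fluorescence (ex 360/em 460 nm) at serially diluted inhibitor concentrations. IC50 was obtained by non-linear curve fit of percent inhibition.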

Escherichia coli [3] = test: Antibacterial activity against Escherichia coli AS19; format: functional, organism-based
In short: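 AS19 culture at 0.5 McFarland, exponential phase, diluted 1000-fold in Mueller Hinton medium containing 100 mM Tris pH 7.5, exposed to increasing inhibitor concentrations […]. Growth followed by absorbance at 600 nm every 5 min for 10 h at 37°C.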

Escherichia coli [4] = test: Antibacterial activity against Escherichia coli D22; format: functional, organism-based
In short: (§1)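 Exponential-phase culture at 0.5 McFarland diluted 1000-fold in Mueller Hinton medium with 100 mM Tris pH 7.5, mixed with inhibitor at increasing concentrations plus resazurin (110 µM final). Fluorescence (ex 530/em 590) read every 5 min for 10 h at 37°C.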

Bacillus subtilis = test: Antibacterial activity against Bacillus subtilis; format: functional, organism-based; in short: as §1
Priestia megaterium = test: Antibacterial activity against Bacillus megaterium; format: functional, organism-based; in short: as §1
[5] = Inhibition of Escherichia coli BL21(DE3) methionine aminopeptidase in presence of Co(II) metal ions
In short: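 Recombinant E. coli MetAP apoenzyme purified from BL21(DE3) cells, used at 500 nM and activated with 10 μM CoCl2. Buffer was 50 mM MOPS pH 7.0 with 200 μM Met-AMC substrate, at room temperature. AMC release was read by fluorescence (ex 360/em 460 nm) across serially diluted inhibitor. IC50 came from non-linear fitting of percent inhibition.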

Escherichia coli [6] = test: Antibacterial activity against Escherichia coli ATCC 25922; format: functional, organism-based
In short: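 Wild-type strain grown to exponential phase (0.5 McFarland), diluted 1000-fold in Tris-free Mueller Hinton medium, incubated with increasing inhibitor concentrations and 110 µM resazurin. Fluorescence (ex 530/em 590) monitored 10 h at 37°C at 5-min intervals.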

[7] = test system: Escherichia coli BL21(DE3); test: Inhibition of Escherichia coli BL21(DE3) methionine aminopeptidase up to 100 uM in presence of Co(II) metal ions
In short: (§2)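 Purified apoenzyme (500 nM) in 50 mM MOPS pH 7.0 with 200 µM Met-AMC, activated by 50 µM FeCl2 plus 100 µM ascorbic acid (Fe), 10 µM CoCl2 (Co) or 20 µM MnCl2 (Mn), with serially diluted inhibitor. AMC release read by fluorescence (ex 360/em 460) at room temperature. IC50 from non-linear fit of percent inhibition versus concentration.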

[8] = test system: Escherichia coli BL21(DE3); test: Inhibition of Escherichia coli BL21(DE3) methionine aminopeptidase up to 100 uM in presence of Mn(II) metal ions; in short: as §2
[9] = test system: Escherichia coli BL21(DE3); test: Inhibition of Escherichia coli BL21(DE3) methionine aminopeptidase up to 100 uM in presence of Fe(II) metal ions; in short: as §2

`Oc1ccc(-c2sccc2CCBr)cc1O` gave an IC50 [1] of 22.4 µM, an IC50 [2] of 7.3 µM and an IC50 (Escherichia coli [3]) of 11.3 µM. It also gave an MIC (Escherichia coli [3]) of 5 µg/mL (≈ 16.7 µM), an IC50 (Escherichia coli [4]) of 86 µM and an MIC (Escherichia coli [4]) of 51 µg/mL (≈ 170 µM). It also gave an IC50 (Bacillus subtilis) of 25.2 µM, an MIC (Bacillus subtilis) of 10 µg/mL (≈ 33.4 µM) and an IC50 (Priestia megaterium) of 21.1 µM. It also gave an MIC (Priestia megaterium) of 14 µg/mL (≈ 46.8 µM) and an IC50 [5] of 14 µM.
`Nc1nc(-c2ccc(O)c(O)c2)cs1` showed an IC50 [1] of over 100 µM, an IC50 [2] of 6.6 µM and an IC50 (Escherichia coli [3]) of 145 µM. The MIC (Escherichia coli [3]) was 39 µg/mL (≈ 187 µM), the IC50 (Escherichia coli [4]) was 39.9 µM and the MIC (Escherichia coli [4]) was 11 µg/mL (≈ 52.8 µM). The IC50 (Bacillus subtilis) was 28.6 µM, the MIC (Bacillus subtilis) was 13 µg/mL (≈ 62.4 µM) and the IC50 (Priestia megaterium) was 36.9 µM. The MIC (Priestia megaterium) was 26 µg/mL (≈ 125 µM) and the IC50 [5] was over 100 µM.
`CCCCc1ccsc1-c1ccc(O)c(O)c1` showed an IC50 [1] of 48.2 µM, an IC50 [2] of 9.2 µM and an IC50 (Escherichia coli [3]) of 12.4 µM. It also gave an MIC (Escherichia coli [3]) of 5 µg/mL (≈ 20.1 µM), an IC50 (Escherichia coli [4]) of 13.5 µM and an MIC (Escherichia coli [4]) of 5 µg/mL (≈ 20.1 µM). It also gave an IC50 (Bacillus subtilis) of 7.8 µM, an MIC (Bacillus subtilis) of 3 µg/mL (≈ 12.1 µM) and an IC50 (Priestia megaterium) of 7.6 µM. The MIC (Priestia megaterium) was 3 µg/mL (≈ 12.1 µM) and the IC50 [5] was over 100 µM.
Compound `Oc1ccc(-c2ccc(Cl)s2)cc1O` has an IC50 [1] of 44.8 µM, an IC50 [2] of 12.8 µM and an IC50 (Escherichia coli [3]) of 15.5 µM. The MIC (Escherichia coli [3]) was 7 µg/mL (≈ 30.9 µM), the IC50 (Escherichia coli [4]) was 7.5 µM and the MIC (Escherichia coli [4]) was 3 µg/mL (≈ 13.2 µM). It also gave an IC50 (Bacillus subtilis) of 7.1 µM, an MIC (Bacillus subtilis) of 2 µg/mL (≈ 8.82 µM) and an IC50 (Priestia megaterium) of 6.3 µM. For the same compound, the MIC (Priestia megaterium) was 2 µg/mL (≈ 8.82 µM) and the IC50 [5] was over 100 µM.
In the case of `Cc1cc(-c2ccc(O)c(O)c2)c(C)s1`, the IC50 [1] is reported as over 100 µM, the IC50 [2] is reported as 7.4 µM and the IC50 (Escherichia coli [3]) is reported as 18.5 µM. The MIC (Escherichia coli [3]) was 9 µg/mL (≈ 40.9 µM), the IC50 (Escherichia coli [4]) was 3.7 µM and the MIC (Escherichia coli [4]) was 4 µg/mL (≈ 18.2 µM). The IC50 (Bacillus subtilis) was 16.5 µM, the MIC (Bacillus subtilis) was 5 µg/mL (≈ 22.7 µM) and the IC50 (Priestia megaterium) was 16 µM. The MIC (Priestia megaterium) was 5 µg/mL (≈ 22.7 µM) and the IC50 [5] was over 100 µM.
For `Cc1nc(-c2ccc(O)c(O)c2)cs1`, the IC50 [1] was over 100 µM, the IC50 [2] was 13 µM and the IC50 (Escherichia coli [3]) was 117 µM. The MIC (Escherichia coli [3]) was 91 µg/mL (≈ 439 µM), the IC50 (Escherichia coli [4]) was 5.6 µM and the MIC (Escherichia coli [4]) was 4 µg/mL (≈ 19.3 µM). It also gave an IC50 (Bacillus subtilis) of 67 µM, an MIC (Bacillus subtilis) of 41 µg/mL (≈ 198 µM) and an IC50 (Priestia megaterium) of 69.8 µM. The MIC (Priestia megaterium) was 73 µg/mL (≈ 352 µM), the IC50 (Escherichia coli [6]) was 281 µM and the IC50 [5] was over 100 µM.
With `CC(=O)Nc1ccc(-c2csc(C)n2)cc1[N+](=O)[O-]` the Activity [7] was “inactive”, the Activity [8] was “inactive” and the Activity [9] was “inactive”. It also gave an IC50 (Escherichia coli [3]) of 63.3 µM.
`N#Cc1ccc(-c2ccc(O)c(O)c2)s1` gave an IC50 [1] of 30.4 µM, an IC50 [2] of 14.8 µM and an IC50 (Escherichia coli [3]) of 20.1 µM. The MIC (Escherichia coli [3]) was 11 µg/mL (≈ 50.6 µM), the IC50 (Escherichia coli [4]) was 44.2 µM and the MIC (Escherichia coli [4]) was 15 µg/mL (≈ 69 µM). The IC50 (Bacillus subtilis) was 14.6 µM, the MIC (Bacillus subtilis) was 13 µg/mL (≈ 59.8 µM) and the IC50 (Priestia megaterium) was 15.3 µM. It also gave an MIC (Priestia megaterium) of 9 µg/mL (≈ 41.4 µM) and an IC50 [5] of 36.3 µM.
In the case of `Cc1nc(-c2ccc(O)cc2O)cs1`, the Activity [7] is reported as “inactive”, the Activity [8] is reported as “inactive” and the Activity [9] is reported as “inactive”. The IC50 (Escherichia coli [3]) was 95.9 µM.
With `O=C(NC1CC1)c1ccsc1-c1ccc(O)c(O)c1` the IC50 [1] was over 100 µM, the IC50 [2] was 7.8 µM and the IC50 (Escherichia coli [3]) was 116 µM. It also gave an MIC (Escherichia coli [3]) of 113 µg/mL (≈ 410 µM), an IC50 (Escherichia coli [4]) of 254 µM and an MIC (Escherichia coli [4]) of 151 µg/mL (≈ 548 µM). For the same compound, the IC50 (Bacillus subtilis) was 109 µM, the MIC (Bacillus subtilis) was 56 µg/mL (≈ 203 µM) and the IC50 (Priestia megaterium) was 54 µM. For the same compound, the MIC (Priestia megaterium) was 79 µg/mL (≈ 287 µM) and the IC50 [5] was over 100 µM.
Work on `Cc1nc(C(=O)NC2CC2)c(-c2ccc(O)c(O)c2)s1` yielded an IC50 [1] of 100 µM, an IC50 [2] of 11.1 µM and an IC50 (Escherichia coli [3]) of 125 µM. The MIC (Escherichia coli [3]) was 138 µg/mL (≈ 475 µM), the IC50 (Escherichia coli [4]) was 167 µM and the MIC (Escherichia coli [4]) was 103 µg/mL (≈ 355 µM). For the same compound, the IC50 (Bacillus subtilis) was 113 µM, the MIC (Bacillus subtilis) was 51 µg/mL (≈ 176 µM) and the IC50 (Priestia megaterium) was 75.5 µM. The MIC (Priestia megaterium) was 62 µg/mL (≈ 214 µM) and the IC50 [5] was 92.3 µM.
For `Oc1ccc(-c2cccs2)cc1O`, the IC50 [1] was 15.7 µM, the IC50 [2] was 5.1 µM and the IC50 (Escherichia coli [3]) was 32.8 µM. The IC50 (Escherichia coli [4]) was 4 µM, the MIC (Escherichia coli [4]) was 3 µg/mL (≈ 15.6 µM) and the IC50 (Bacillus subtilis) was 16.1 µM. The MIC (Bacillus subtilis) was 7 µg/mL (≈ 36.4 µM), the IC50 (Priestia megaterium) was 21.2 µM and the MIC (Priestia megaterium) was 9 µg/mL (≈ 46.8 µM). For the same compound, the IC50 [5] was 23.7 µM.
For `Cc1nc(-c2ccc(O)c(C(N)=O)c2)cs1`, the Activity [7] was “inactive”, the Activity [8] was “inactive” and the Activity [9] was “inactive”. For the same compound, the IC50 (Escherichia coli [3]) was 125 µM.
Work on `Cc1ccc(-c2ccc(O)c(O)c2)s1` yielded an IC50 [1] of 28 µM, an IC50 [2] of 32.7 µM and an IC50 (Escherichia coli [3]) of 87.7 µM. The MIC (Escherichia coli [3]) was 60 µg/mL (≈ 291 µM), the IC50 (Escherichia coli [4]) was 39.1 µM and the MIC (Escherichia coli [4]) was 18 µg/mL (≈ 87.3 µM). For the same compound, the IC50 (Bacillus subtilis) was 25.1 µM, the MIC (Bacillus subtilis) was 10 µg/mL (≈ 48.5 µM) and the IC50 (Priestia megaterium) was 26 µM. For the same compound, the MIC (Priestia megaterium) was 10 µg/mL (≈ 48.5 µM) and the IC50 [5] was 51.5 µM.
